Published values gathered from unrelated publications.
Effect on: cell growth or viability

SMILES	cell line	technique	tested at	time	measurement	value
CCOc1ccc(Nc2c3c(nc4ccccc24)CCC3)cc1	J774.1	resazurin	–	72 h	IC50	33.2 µM
[Cl-].[Li+]	CHO	MTT	–	–	IC50	> 10000 µM
c1ccc(Oc2ccc(Nc3c4c(nc5ccccc35)CCC4)cc2)cc1	J774.1	resazurin	–	72 h	IC50	45.8 µM
OCn1ccnc1	SH-SY5Y	MTT	–	24 h	IC50	6.97 µM
C[C@H](Nc1ccc2c(c1)OCCn1cc(N3C(=O)OC[C@H]3C(F)F)nc1-2)C(N)=O	NCI-H596	ATP luminescence	–	5 days	EC50	0.0829 µM
CN1CCN(c2ccc(Nc3c4ccccc4nc4ccccc34)cc2)CC1	PLC-PRF-5	imaging	–	72 h	IC50	3.2 µM
CCOC(=O)c1cc(C)n(Cn2cnc3ccccc32)n1	SH-SY5Y	MTT	–	24 h	IC50	121 µM
Cc1nc(NC(=O)N2CCC[C@H]2C(N)=O)sc1-c1ccnc(C(C)(C)C(F)(F)F)c1	NCI-H596	ATP luminescence	–	5 days	EC50	0.492 µM
Cc1cnc(CNC(=O)c2c(=O)c3ccc(N4CCCN(C)CC4)nc3n3c2sc2ccccc23)cn1	PLC-PRF-5	imaging	–	72 h	IC50	0.33 µM
Cc1cc(C)n(Cn2cnc3ccccc32)n1	SH-SY5Y	MTT	–	24 h	IC50	82.7 µM
Cc1nc(Nc2ncc(C(=O)Nc3c(C)cccc3Cl)s2)cc(N2CC[C@H](O)C2)n1	HuT78	ATP luminescence	10 µM	72 h	inhibition	7%
